Source: PubChem (Broad Institute)
Compounds with a hit are over-represented: about 2.1% of the library has one in this group of screens.
CAL PDZ FP-1: human CAL PDZ-peptide interaction inhibition; AID 504414; inhibition, % at 20 µM; purified CAL PDZ, TMR-peptide fluorescence polarization, 1 h; 330,000 tested, 0.02% active; Q9HD26;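 active = highest replicate inhibition of at least 40%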
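Material – purified CerCALP PDZ construct · Detection – FP readout, S and P plane fluorescence · Measure – percent inhibition from loss of millipolarization · Controls – unlabelled peptide for full inhibition, DMSO wells as neutral · Probe or stimulus – TMR-labelled reporter peptide T*-PRC34 bound in PDZ groove · Times – 1 h at RT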
SR-BI uptake up: SR-BI HDL lipid transfer activation; CHO ldlA[mSR-BI] cells, DiI-HDL uptake fluorescence, 3 h; 100 = double the neutral-control signal; AID 504775; activation, % at 12.5 µM; 320,000 tested, 0.096% active;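 active = mean replicate activation of at least 60% and every replicate at or above 60%; inconclusive = mean or all-replicate condition met, but not both; inactive = mean below 60% and not all replicates reaching 60%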
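Assay system: LDL receptor-deficient CHO ldlA cells overexpressing murine SR-BI / Medium: BSA-supplemented, HEPES-buffered Ham's F12, pH 7.4 / Probe or stimulus: DiI-labelled HDL at 10 µg/mL final / Timing: compound with DiI-HDL co-incubation, 3 h at 37 °C / Technique: bottom-read cell fluorescence after medium removal, ex 550/em 595 nm / Measure: HDL uptake via cellular fluorescence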
CAL PDZ FP-2: CAL PDZ (human) peptide binding inhibition | Q9HD26 | purified CAL PDZ, TMR-peptide fluorescence polarization, 1 h | inhibition, % at 24.9 µM | 300,000 tested, 0.92% active;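 active = mean inhibition of at least 30% with at least half of replicates also reaching 30%; inconclusive = no clear call, values can overlap the other calls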
ARNT-TACC3 inh: ARNT/TACC3 interaction disruption; AlphaScreen His-ARNT PAS-B/GST-TACC3 binding, luminescence; TACC3 fragment carries E629A point mutation; inhibition, % at 9.99 µM; Q9Y6A5; 390,000 tested, 0.66% active; AID 623870;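 active = mean inhibition of replicates at least 50% and at least half of replicates each reaching 50%; inconclusive = half or more replicates reach 50% but mean below 50%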
miR122 inh: inhibitors of miR-122 in Huh7 cells. Huh7 miR-122 Renilla luciferase sensor, 48 h; neutral wells = 0, positive control = 100. activation (reporter increase), % at 12.5 µM. 340,000 tested, 0.3% active. AID 602342;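 active = mean replicate activation score at least 90 and every replicate individually at or above 90; inconclusive = only one of the two criteria met; inactive = neither criterion met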;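 note: higher luciferase means less miR-122 activity so hits act as miR-122 inhibitors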
SR-BI DiI inh: inhibitors of mouse SR-BI mediated HDL lipid uptake; Q61009; ldlA[mSR-BI] CHO cells, DiI-HDL uptake fluorescence, 3 h; inhibition, % at 12.5 µM; 320,000 tested, 0.96% active;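 active = mean replicate inhibition of at least 70% and a set share of replicates each scoring 70 or more; inconclusive = meets just one of the two criteria; inactive = fails both criteria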
Target sequence (Q61009 whole entry, looked up): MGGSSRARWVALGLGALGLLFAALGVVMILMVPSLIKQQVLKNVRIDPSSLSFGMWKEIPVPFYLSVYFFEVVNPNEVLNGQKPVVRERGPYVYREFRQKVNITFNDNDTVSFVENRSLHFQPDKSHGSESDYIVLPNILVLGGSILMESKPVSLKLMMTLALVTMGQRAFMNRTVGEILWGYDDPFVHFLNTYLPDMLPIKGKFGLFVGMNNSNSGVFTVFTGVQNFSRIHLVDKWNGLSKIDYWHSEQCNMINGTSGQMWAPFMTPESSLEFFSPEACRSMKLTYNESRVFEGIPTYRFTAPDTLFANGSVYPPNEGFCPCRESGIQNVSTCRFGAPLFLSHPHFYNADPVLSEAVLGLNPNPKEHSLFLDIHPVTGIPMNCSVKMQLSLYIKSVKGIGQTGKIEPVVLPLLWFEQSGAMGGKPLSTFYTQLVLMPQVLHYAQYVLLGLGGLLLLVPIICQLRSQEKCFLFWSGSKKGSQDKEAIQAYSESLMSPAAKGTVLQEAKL
DiI quench: DiI fluorescence quenching in cell-free counter-screen. shares compounds with SR-BI DiI inh. cell-free DiI-HDL fluorescence quenching, 30 min. AC50, µM (top dose mostly 35 µM). 470 tested, 20% active. AID 540326;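 active = quenching, a falling signal, with AC50 below a set limit tied to the top valid dose, actives reach about 32 µM in these data; inconclusive = no clear call, values can overlap the other calls; inactive = rising signal, and the rest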
Numbers stand for hits.

C[C@@H]1CN([C@H](C)CO)C(=O)c2cc(NC(=O)CCC(F)(F)F)ccc2O[C@@H](C)CCCCO[C@H]1CN(C)Cc1ccc(Cl)c(Cl)c1 was read as ARNT-TACC3 inh inactive and miR122 inh inactive.
COc1ccc([C@H]2/C=C\CN(S(=O)(=O)c3ccc4ccccc4c3)[C@@H](C)C(=O)N2Cc2ccc(F)cc2)cc1 was read as CAL PDZ FP-1 inactive, SR-BI uptake up inactive, CAL PDZ FP-2 inactive, ARNT-TACC3 inh inactive, miR122 inh inactive, SR-BI DiI inh 72 and DiI quench inactive.
`CC(=O)N1[C@H](CO)[C@H](c2ccc(-c3ccccc3)cc2)[C@@H]1CNC(=O)C1CC1` gave ARNT-TACC3 inh inactive and miR122 inh inactive.
CNC[C@@H]1Oc2ncc(Br)cc2C(=O)N([C@@H](C)CO)C[C@@H]1C was read as ARNT-TACC3 inh inactive and miR122 inh inactive.
Screening CC[C@]12c3[nH]c4cc(-c5ccco5)ccc4c3CCN1C(=O)[C@@H](CC(=O)NCc1ccc(OC)c(OC)c1)C[C@@H]2C(=O)N1CCN(C(=O)c2ccco2)CC1 returned CAL PDZ FP-1 inactive, SR-BI uptake up inactive, CAL PDZ FP-2 inactive, ARNT-TACC3 inh inactive, miR122 inh inactive, SR-BI DiI inh 75 and DiI quench inactive.
For Fc1ccc(-c2cc(-c3cccs3)cc(-c3ccccc3)n2)cc1 the results were CAL PDZ FP-1 inactive, SR-BI uptake up inactive, CAL PDZ FP-2 inactive, ARNT-TACC3 inh inactive, SR-BI DiI inh 83 and DiI quench inactive.
Screening COc1ccc(OCC(O)Cn2c(Nc3cccc(C)c3)nc3c2c(=O)n(C)c(=O)n3C)cc1 (stereo not drawn) returned CAL PDZ FP-1 inactive, SR-BI uptake up inactive, CAL PDZ FP-2 inactive, ARNT-TACC3 inh inactive, miR122 inh inactive, SR-BI DiI inh 77 and DiI quench inactive.
Cc1sc(NC(=O)Cc2ccc3c(c2)OCO3)nc1-c1ccc2c(c1)CCN2C(=O)c1cccc(F)c1 was read as CAL PDZ FP-1 inactive, SR-BI uptake up inactive, CAL PDZ FP-2 inactive, ARNT-TACC3 inh inactive, SR-BI DiI inh 77 and DiI quench inactive.
Screening O=C(NC1CCCN(c2ccc(C(F)(F)F)cn2)C1)c1cc(Cl)ccc1F (stereo not drawn) returned CAL PDZ FP-1 inactive, SR-BI uptake up inactive, CAL PDZ FP-2 inactive, ARNT-TACC3 inh inactive, miR122 inh inactive and SR-BI DiI inh inactive.
COCCNC(=O)C[C@@H]1CC[C@@H](NC(=O)NC2CCCC2)[C@@H](CO)O1 was read as ARNT-TACC3 inh inactive and miR122 inh inactive.
`O=C(N[C@H]1CC[C@H](CCNS(=O)(=O)c2cccc(Cl)c2)O[C@@H]1CO)c1ccc(F)cc1` gave ARNT-TACC3 inh inactive.
COc1ccccc1C(CC(=O)Nc1ccccc1C)c1ccc(OC(C)C)cc1 (stereo not drawn) was read as CAL PDZ FP-1 inactive, SR-BI uptake up inactive, CAL PDZ FP-2 inactive, ARNT-TACC3 inh inactive, SR-BI DiI inh inconclusive and DiI quench inactive.
Screening CCOC(=O)Nc1sc(C)nc1-c1ccccc1 returned CAL PDZ FP-1 inactive, SR-BI uptake up inactive, CAL PDZ FP-2 inactive, ARNT-TACC3 inh inactive and SR-BI DiI inh inactive.
Screening COc1ccc(CCNC(=O)CCC(=O)N2CC(C)Oc3ccc(Cl)cc32)cc1OC (stereo not drawn) returned CAL PDZ FP-1 inactive, SR-BI uptake up inactive, ARNT-TACC3 inh inactive, miR122 inh inactive, SR-BI DiI inh inconclusive and DiI quench inactive.
COc1ccc(OCC(=O)NCCNC(=O)c2ccccn2)cc1 was read as CAL PDZ FP-1 inactive, SR-BI uptake up inactive, CAL PDZ FP-2 inactive, ARNT-TACC3 inh inactive, miR122 inh inactive and SR-BI DiI inh inactive.
CCNC(=O)C[C@@H]1CC[C@@H]2[C@H](COc3ccc(NC(=O)c4ccccc4Cl)cc3C(=O)N2C)O1 was read as ARNT-TACC3 inh inactive and miR122 inh inactive.
For Cc1ccc(-c2nnc(N3CCCCCC3)c3ccccc23)cc1 the results were CAL PDZ FP-1 inactive, ARNT-TACC3 inh inactive and miR122 inh inactive.
Screening NC(=O)c1cc(-c2ccccc2)sc1NC(=O)CN1CCCCC1 returned CAL PDZ FP-1 inactive, SR-BI uptake up inactive, CAL PDZ FP-2 inactive, SR-BI DiI inh 73 and DiI quench inactive.
O=C(C[C@@H]1C[C@H]2c3cc(NC(=O)NC4CCCC4)ccc3O[C@H]2[C@H](CO)O1)NCc1cccc(F)c1 was read as ARNT-TACC3 inh inactive and miR122 inh inactive.
Screening COc1ccc(NC(=O)NCc2ccncc2)c(OC)c1 returned CAL PDZ FP-1 inactive, SR-BI uptake up inactive, miR122 inh inactive and SR-BI DiI inh inactive.
`COc1ccc(N2CC(C(=O)NCCC3=CCCCC3)CC2=O)c(OC)c1` (stereo not drawn) gave CAL PDZ FP-1 inactive, SR-BI uptake up inactive, CAL PDZ FP-2 inactive, ARNT-TACC3 inh inactive, miR122 inh inactive, SR-BI DiI inh 78 and DiI quench inactive.
Screening Cc1nn(Cc2c(Cl)cccc2Cl)c(C)c1NC(=O)CCCn1nc([N+](=O)[O-])c(Cl)c1C returned CAL PDZ FP-1 inactive, SR-BI uptake up inactive, ARNT-TACC3 inh inactive, miR122 inh inactive, SR-BI DiI inh 80 and DiI quench inactive.
For O=C(c1ccsc1)N1CCCC(N2CCN(c3ccccc3F)CC2)C1 (stereo not drawn) the results were CAL PDZ FP-1 inactive, SR-BI uptake up inactive, CAL PDZ FP-2 inactive, ARNT-TACC3 inh inactive, miR122 inh inactive and SR-BI DiI inh inactive.
`COc1ccc(C(CNC(=O)COc2ccccc2C#N)N2CCOCC2)cc1` (stereo not drawn) gave CAL PDZ FP-1 inactive, CAL PDZ FP-2 inactive, ARNT-TACC3 inh inactive and miR122 inh inactive.
For COc1cc(OC)cc(C(=O)NCC(=O)OCc2cc(=O)oc3cc(OC)ccc23)c1 the results were CAL PDZ FP-1 inactive, CAL PDZ FP-2 inactive, ARNT-TACC3 inh inactive and miR122 inh inactive.
COC(=O)[C@H]1[C@H]2C[C@@H]3c4[nH]c5cc(OC)ccc5c4CCN3C[C@H]2C[C@@H](OC(=O)c2cc(OC)c(OC)c(OC)c2)[C@@H]1OC was read as CAL PDZ FP-1 inactive, SR-BI uptake up inactive, CAL PDZ FP-2 inactive, ARNT-TACC3 inh inactive, miR122 inh inactive and SR-BI DiI inh inactive.
CCN(C(=O)COn1nnc2ccc(S(=O)(=O)N(C)C)cc21)C1CCS(=O)(=O)C1 (stereo not drawn) was read as CAL PDZ FP-1 inactive, SR-BI uptake up inactive, CAL PDZ FP-2 inactive, miR122 inh inactive, SR-BI DiI inh inactive and DiI quench inactive.
CC(C)C(=O)Nc1nc(-c2ccc3c(c2)CCN3C(=O)C2CC2)cs1 was read as CAL PDZ FP-1 inactive, SR-BI uptake up inactive, CAL PDZ FP-2 inactive, ARNT-TACC3 inh inactive, miR122 inh inactive, SR-BI DiI inh 89 and DiI quench inactive.
